Published values gathered from unrelated publications.
Each line is one published result; the experiments were not run side by side.
Target: Mitogen-activated protein kinase kinase kinase kinase 2 (MAP4K2, Homo sapiens, UniProt Q12851)
Residues used in one study (Q12851 1-820): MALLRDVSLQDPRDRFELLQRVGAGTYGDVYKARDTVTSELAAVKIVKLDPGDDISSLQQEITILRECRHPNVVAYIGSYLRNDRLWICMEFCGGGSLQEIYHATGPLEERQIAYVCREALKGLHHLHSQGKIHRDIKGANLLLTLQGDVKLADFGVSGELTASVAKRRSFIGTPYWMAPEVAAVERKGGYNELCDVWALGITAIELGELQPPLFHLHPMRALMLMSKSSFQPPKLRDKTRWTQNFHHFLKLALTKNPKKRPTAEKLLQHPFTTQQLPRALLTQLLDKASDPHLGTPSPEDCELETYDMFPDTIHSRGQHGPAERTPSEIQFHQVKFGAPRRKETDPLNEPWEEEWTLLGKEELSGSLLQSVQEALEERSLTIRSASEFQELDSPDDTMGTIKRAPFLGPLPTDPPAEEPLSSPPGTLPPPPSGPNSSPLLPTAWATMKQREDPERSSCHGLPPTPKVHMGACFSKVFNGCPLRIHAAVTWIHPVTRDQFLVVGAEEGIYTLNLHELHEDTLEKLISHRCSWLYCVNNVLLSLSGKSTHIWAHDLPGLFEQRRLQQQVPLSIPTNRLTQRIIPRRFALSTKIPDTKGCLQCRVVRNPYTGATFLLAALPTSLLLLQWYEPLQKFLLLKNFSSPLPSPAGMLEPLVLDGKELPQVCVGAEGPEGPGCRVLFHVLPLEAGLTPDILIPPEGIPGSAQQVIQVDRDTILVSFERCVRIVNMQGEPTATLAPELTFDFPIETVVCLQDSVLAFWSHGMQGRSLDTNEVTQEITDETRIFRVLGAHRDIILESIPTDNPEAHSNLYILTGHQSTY

| Compound | test | conditions | remaining binding |
| --- | --- | --- | --- |
| F[C@@H]1CCN(c2nccc(-c3cnn4ncccc34)n2)C1 | binding | 1 µM | 100% |
| CN(C)c1ncnc(-c2ccc3nc(Nc4cc(CN5CCN(C(=O)CC(F)(F)F)CC5)ccn4)[nH]c3c2)c1Cl | cell-free assay, competition with immobilised ligand | 1 µM | 69% |
| COc1cnc(Nc2cccc(S(N)(=O)=O)c2)nc1N1CCN(c2ccccc2)CC1 | binding, competition with immobilised ligand | 1 µM | 78% |
| CO[C@H]1CC[C@H](CNc2ccc(S(=O)(=O)NC(=O)c3ccc(N4CCN(CC5=C(c6ccc(Cl)cc6)CC(C)(C)CC5)CC4)cc3Oc3cnc4[nH]ccc4c3)cc2[N+](=O)[O-])CC1 | cell-free assay, competition with immobilised ligand | 1 µM | 83% |
| O=C(NCCCN1CCOCC1)c1ccc(Nc2nccc(-c3cc4ccccc4s3)n2)cc1 | binding, competition with immobilised ligand | 1 µM | 73% |
| C[C@@H]1CCN(c2nccc(-c3cnn4ncccc34)n2)C1 | binding | 1 µM | 70% |
| O=C(Nc1cnc(Oc2ccc(F)cc2)nc1)N1CCc2ncccc2[C@@H]1c1ccc(F)cc1 | cell-free assay, competition with immobilised ligand | 1 µM | 100% |
| CN(C)c1nccc(-c2cnn3ncccc23)n1 | binding | 1 µM | 100% |
| CCN1CCN(Cc2ccc(C(=O)Nc3ccc(C)c(Oc4ccc5c(c4)CC(=O)N5)c3)cc2C(F)(F)F)CC1 | binding, competition with immobilised ligand | 1 µM | 100% |
| O=C(c1ccc(Nc2ncc(Cl)c(-c3cc4ccccc4s3)n2)cc1)N1CCC(N2CCCC2)CC1 | binding, competition with immobilised ligand | 1 µM | 36% |
| COc1ncc2cc3ccccc3nc2c1C#N | cell-free assay, competition with immobilised ligand | 5 µM | 84% |
| Cc1cnn2ncc(-c3ccnc(N(C)C)n3)c2c1 | binding | 1 µM | 99% |
| O=C(O)c1cc(-c2ccc(C3CCNCC3)cc2)c2ccc(-c3ccc(C(F)(F)F)cc3)cc2c1 | cell-free assay, competition with immobilised ligand | 1 µM | 100% |
| O=C(c1ccc(Nc2nccc(-c3cc4ccccc4s3)n2)cc1)N1CCC(N2CCCC2)CC1 | binding, competition with immobilised ligand | 1 µM | 52% |
| COc1cnc(Nc2cccc(S(N)(=O)=O)c2)nc1N1CCN(c2ccccc2)C(=O)C1 | binding, competition with immobilised ligand | 1 µM | 95% |
| CN(CCCC(F)(F)F)c1nccc(-c2cnn3ncccc23)n1 | binding | 1 µM | 100% |
| Nc1ncc2c(n1)-c1c([nH]c3ccc(C#CC4CC4)cc13)CCCC2 | binding, competition with immobilised ligand | 1 µM | 84% |
| CNCc1ccccc1-c1csc([C@H](C)Nc2nc(C)nc3cc(OC)c(OC)cc23)c1 | cell-free assay, competition with immobilised ligand | 1 µM | 97% |
| COc1ccnn2ncc(-c3ccnc(N(C)C)n3)c12 | binding | 1 µM | 73% |
| O=C(NC[C@@H]1[C@H]2CN(C(=O)OCc3cc(C(F)(F)F)cc(C(F)(F)F)c3)C[C@@H]12)c1ccc2[nH]nnc2c1 | cell-free assay, competition with immobilised ligand | 1 µM | 92% |
| CN(c1nccc(-c2cnn3ncccc23)n1)C1CC1 | binding | 1 µM | 100% |
| O=C(Nc1c[nH]nc1C(=O)NC1CCNCC1)c1cc(F)cc(F)c1 | binding, competition with immobilised ligand | 1 µM | 69% |
